High-throughput results: PubChem, Johns Hopkins Ion Channel Center
Hits are enriched below; roughly 3.5% of the tested compounds scored in any of these assays.
MrgX1 antagonist = antagonists of human MrgX1 receptor, primary screen, HEK293 cells, Fluo-4 calcium flux. BAM8-22 antagonism; active compounds read low. B-score at 10 µM. actives 1.3% (n = 310,000). AID 588676, 2011;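 active = calcium-response B-score plate-corrected more than 3 library SD below zero, starting fluorescence within 5 deviations, no agonist response on first addition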;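 also: peak minus trough fluorescence over baseline after final BAM8-22 challenge near maximal dose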
Target sequence (Q96LB2 whole entry, looked up): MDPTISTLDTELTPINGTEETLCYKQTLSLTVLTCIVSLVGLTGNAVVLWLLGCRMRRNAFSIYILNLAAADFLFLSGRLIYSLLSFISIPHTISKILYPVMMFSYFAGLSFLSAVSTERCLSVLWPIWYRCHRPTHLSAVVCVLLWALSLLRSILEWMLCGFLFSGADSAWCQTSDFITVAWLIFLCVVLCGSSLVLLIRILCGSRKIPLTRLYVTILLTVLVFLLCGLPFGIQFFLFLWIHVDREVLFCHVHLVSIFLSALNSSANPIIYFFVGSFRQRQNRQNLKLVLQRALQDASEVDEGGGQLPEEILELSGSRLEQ
MrgX1 agonist = agonists of human MrgX1 receptor, primary screen, HEK293 cells, Fluo-4 calcium flux. Mas-related G-protein coupled receptor member X1 (Homo sapiens), Q96LB2. Fluo-4 calcium fluorescence, agonist mode; active compounds read high. B-score at 10 µM. actives 0.44% (n = 310,000);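 active = calcium response B-score plate-corrected fluorescence ratio at least 3 library SD, with starting fluorescence B-score inside 5 SD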
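Material – MrgX1-expressing HEK293 cells · Input – 15,000 cells seeded per well · Dosing – compound as first of three additions · Times – overnight seeding, then 1 h dark dye loading · Measured by – kinetic Fluo-4 NW fluorescence of intracellular calcium · Read-out – B-scored fluorescence response ratio · Benchmarks – positive and negative control wells on each plate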
RGS4 act = RGS4 potentiators or activators, primary screen, cell-based, HEK293 M3R inducible RGS4, calcium flux | carbachol calcium flux Fluo4; active compounds read low | B-score at 10 µM | actives 0.92% (n = 310,000);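 active = B-score of the integrated calcium signal more than 4 SD below the library mean, with starting fluorescence not abnormally high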;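 also: negative B-score means reduced calcium response which marks RGS4 activation or potentiation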
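Also added: carbachol at ECmax as muscarinic agonist stimulus; Assay system: HEK293 cells with stable M3R and inducible RGS4; Timing: overnight RGS4 induction, 30 min dye load 37 °C, 20 min compound RT; Measured by: Fluo4-AM (2 µM) calcium-flux fluorescence, kinetic read.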
MrgX1 PAM = positive allosteric modulators of MrgX1, primary screen, HEK293 cells, Fluo-4 calcium flux; FDSS; active compounds read high; AID 588675, 2011; B-score at 10 µM; actives 0.63% (n = 310,000);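 active = plate-corrected calcium response at least 3 library SD above typical, normal starting fluorescence, not activating the receptor alone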;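 also: compound read alongside a low EC10 to EC30 dose of BAM8-22 agonist; peak minus trough fluorescence over baseline measured at the second addition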
RGS4 inh = RGS4 inhibitors, primary screen, cell-based, HEK293 M3R inducible RGS4, calcium flux; B-score at 10 µM; actives 0.45% (n = 310,000); Fluo-4 calcium flux; active compounds read high; triggered by carbachol at its EC20;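 active = B-score, a plate-corrected calcium signal, over three deviations above library mean, with baseline fluorescence within five deviations of library mean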;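 also: RGS4 expression induced by doxycycline in cells with stable M3 receptor; B-score is computed from the integrated fluorescence ratio over baseline after carbachol; higher B-score means a larger calcium signal and so more RGS4 inhibition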
Target sequence (P49798 whole entry, looked up): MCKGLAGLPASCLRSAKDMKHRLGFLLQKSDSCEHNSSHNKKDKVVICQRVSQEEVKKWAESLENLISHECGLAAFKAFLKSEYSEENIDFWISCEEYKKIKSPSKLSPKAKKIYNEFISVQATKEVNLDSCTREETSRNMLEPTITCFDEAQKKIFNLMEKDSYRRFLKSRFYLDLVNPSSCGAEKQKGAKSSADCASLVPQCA
MrgX1 antag conf = MrgX1 receptor antagonists, duplicate retest, confirmation, HEK293 cells, Fluo-4 calcium flux; actives 19% (n = 2,300); remaining BAM8-22 calcium response % of control (active compounds read low), % at 10 µM; shares compounds with MrgX1 antagonist; BAM8-22 calcium flux; active compounds read low; AID 602420, 2012;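 active = remaining agonist calcium response no higher than 100% minus 3 SD of agonist-only control wells, with starting fluorescence near control levels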;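 also: agonist BAM8-22 given at a near maximal EC90 to ECmax level; peak minus minimum fluorescence divided by baseline after agonist addition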
HEK293 Ca flux = nonspecific calcium signal in parental HEK293, confirmation, counter-screen for MrgX1 antagonist project, parental HEK293 cells, Fluo-4 calcium flux | Fluo-4 calcium fluorescence, FDSS | actives 2% (n = 4,000) | AID 624111, 2012 | shares compounds with MrgX1 antagonist | fluorescence ratio F(max-min)/F0 at 10 µM;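 active = duplicate-averaged calcium fluorescence ratio at least three times the standard deviation of buffer wells, a nonspecific response in parental cells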
HEK293 Ca counter = calcium response in parental HEK293 cells, primary screen, counter-screen for MrgX1 allosteric activator project, cell-based, Fluo-4 calcium flux, duplicate | actives 0.4% (n = 4,000) | AID 624114, 2012 | shares compounds with MrgX1 antagonist | fluorescence ratio F(max-min)/F0 at 10 µM | Fluo-4 fluorescence ratio; active compounds read high;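 active = calcium fluorescence ratio, averaged over duplicates, at least 3 SD of the buffer-well ratio, meaning a nonspecific response in receptor-free cells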;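 also: untransfected parental HEK293 lacking MrgX1 used as counterscreen for MrgX1 allosteric activators; fluorescence change taken during the second addition on a kinetic imager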
HEK293 Ca cntr2 = calcium response in parental HEK293 cells, primary screen, counter-screen for MrgX1 agonist project, cell-based, Fluo-4 calcium flux, duplicate, agonist mode. fluorescence ratio F(max-min)/F0 at 10 µM. shares compounds with MrgX1 antagonist. actives 8.7% (n = 4,000). Fluo-4 calcium fluorescence (FDSS); active compounds read high;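 active = calcium fluorescence ratio at least three times the spread of buffer wells, meaning a non-specific response in parental cells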
Starred values were filed as active, the others as inactive; i = inactive; . = not tested or not shown.

SMILES	MrgX1 antagonist	MrgX1 agonist	RGS4 act	MrgX1 PAM	RGS4 inh	MrgX1 antag conf	HEK293 Ca flux	HEK293 Ca counter	HEK293 Ca cntr2
Cc1ccc(CNC(=O)NC2CCCCC2)cc1	-5.1*	i	i	i	i	i	i	i	i
Cc1cccc(NC(=O)c2ccc(CN3CCN(Cc4ccccc4)CC3)cc2)c1	-7.9*	i	i	i	i	i	i	i	i
Cc1cc(C)cc(C(=O)N[C@@H](C)C(=O)N2CCC3(CC2)NCCc2[nH]cnc23)c1	i	i	i	i	i	.	.	.	.
Cc1cc(C)c(NC(=O)Cc2ccc(-n3cccc3)cc2)c(C)c1	-5.5*	i	i	i	i	i	i	i	i
COc1ccc2oc(C(=O)OCC(=O)Nc3ccc(N4CCOCC4)cc3)c(C)c2c1	-8.5*	i	i	i	i	i	i	i	i
CCOc1cc(N2CCOCC2)c(OCC)cc1NC(=O)c1ccc(C)cc1	-12*	i	i	i	i	i	i	i	i
Cc1ccccc1Cn1ccc(NC(=O)CCSc2nc(-c3ccco3)cc(C(F)(F)F)n2)n1	i	i	i	i	i	.	.	.	.
COc1ccc(/C=N/NC(=O)C(=O)N2CCCC2)cc1OC	i	i	i	i	i	.	.	.	.
C[N+]1(CC(O)c2ccccc2)CCCCCC1 (stereo not given)	i	i	i	i	i	.	.	.	.
O=C(CCCc1ccccc1)NCc1ccc(F)cc1	i	i	i	i	i	.	.	.	.
CCC1=NN2C(=N)/C(=C/c3ccc(OS(=O)(=O)c4ccccc4)c(OC)c3)C(=O)N=C2S1	i	i	i	i	i	.	.	.	.
Cc1c(NC(=O)Nc2cc(Cl)ccc2Cl)c(=O)n(-c2ccccc2)n1C	i	i	i	i	i	.	.	.	.
CC(C)n1ncc(N2CCOCC2)c(Cl)c1=O	i	i	i	i	i	.	.	.	.
CCOC(=O)C1=C(COC(=O)C2CC(=O)N(c3ccc(C)cc3)C2)NC(=O)NC1C (stereo not given)	-5.8*	i	i	i	i	i	i	i	i
Cc1n[nH]c(=O)c2c(NC(=O)CSc3nnc(-c4ccncc4)n3C)oc(C)c12	-7.1*	i	i	i	i	i	i	i	i
Cc1sc(N)nc1-c1ccc(Oc2ccccc2)cc1	i	i	i	i	i	.	.	.	.
COc1ccc(NC(=O)c2cc(-c3cccc(OC)c3)on2)cc1	i	i	i	i	i	.	.	.	.
Cc1ccccc1C1C(C#N)=C2N=C(N)c3ccccc3N2C2=C1C(=O)CCC2 (stereo not given)	i	i	i	i	i	.	.	.	.
COc1ccc(OC)c2sc(NC(=O)CCSc3ccccc3)nc12	-8.8*	i	i	i	i	i	i	i	i
CCCSCCCNC(=O)CC1Oc2ccccc2NC1=O (stereo not given)	-4.9*	i	i	i	i	i	i	i	i
